Measured values reported in ChEMBL document CHEMBL5058577, “EUbOPEN Chemogenomics Library 2 (Multiplex)” (2022).

System: HEK-293T
Assay: Multiplex assay against HEK293T
Assay type: toxicity, cell-based
Conditions: human
Procedure, shortened: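 Phenotypes for tubulin, mitochondrial mass and membrane permeability are expressed as per cents of healthy-nucleus cells. Cells were stained live at seeding with Hoechst33342, BioTracker Green Microtubule Cytoskeleton Dye, MitoTracker Red and Annexin V Alexa Fluor 680, then imaged after compound addition on a CQ1 microscope at 37°C and 5% CO2. Machine-learning gating in CellPathfinder separated Hoechst high-intensity objects from normal cells, divided normal cells by nuclear state (healthy, pyknosed, fragmented) and divided pyknosed cells into mitotic or apoptotic.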

[1] = 12 h, 1 µM, compound concentration 1 uM, replicate 1
[2] = 12 h, 1 µM, compound concentration 1 uM, replicate 2
[3] = 12 h, 10 µM, compound concentration 10 uM, replicate 1
[4] = 12 h, 10 µM, compound concentration 10 uM, replicate 2
[5] = 24 h, 1 µM, compound concentration 1 uM, replicate 1
[6] = 24 h, 1 µM, compound concentration 1 uM, replicate 2
[7] = 24 h, 10 µM, compound concentration 10 uM, replicate 1
[8] = 24 h, 10 µM, compound concentration 10 uM, replicate 2
[9] = 48 h, 1 µM, compound concentration 1 uM, replicate 1
[10] = 48 h, 1 µM, compound concentration 1 uM, replicate 2
[11] = 48 h, 10 µM, compound concentration 10 uM, replicate 1
[12] = 48 h, 10 µM, compound concentration 10 uM, replicate 2

Structure (SMILES): O=C(O)Cc1ccccc1Nc1c(Cl)cccc1Cl [DICLOFENAC]
- Population Apoptotic (%) [1]: 36%
- Population Fragmented Nuclei (%) [1]: 7%
- Population Healthy Nuclei (%) [1]: 77%
- Population Hoechst High Intensity Objects (%) [1]: 5%
- Population Membrane Permeable-Phenotype (%) [1]: 0%
- Population Mitochondria Different-Phenotype (%) [1]: 53%
- Population Mitotic Cells (%) [1]: 63%
- Population Normal (%) [1]: 94%
- Population Pyknosed Nuclei (%) [1]: 14%
- Population Tubulin-Different-Phenotype (%) [1]: 32%
- Total Cell Count [1]: 376
- Population Apoptotic (%) [2]: 52%
- Population Healthy Nuclei (%) [2]: 79%
- Population Hoechst High Intensity Objects (%) [2]: 10%
- Population Mitochondria Different-Phenotype (%) [2]: 61%
- Population Mitotic Cells (%) [2]: 47%
- Population Normal (%) [2]: 89%
- Population Pyknosed Nuclei (%) [2]: 13%
- Population Tubulin-Different-Phenotype (%) [2]: 23%
- Total Cell Count [2]: 324
- Population Apoptotic (%) [3]: 30%
- Population Fragmented Nuclei (%) [3]: 7%
- Population Healthy Nuclei (%) [3]: 77%
- Population Hoechst High Intensity Objects (%) [3]: 6%
- Population Membrane Permeable-Phenotype (%) [3]: 0%
- Population Mitochondria Different-Phenotype (%) [3]: 45%
- Population Mitotic Cells (%) [3]: 69%
- Population Normal (%) [3]: 93%
- Population Pyknosed Nuclei (%) [3]: 14%
- Population Tubulin-Different-Phenotype (%) [3]: 35%
- Total Cell Count [3]: 480
- Population Apoptotic (%) [4]: 57%
- Population Healthy Nuclei (%) [4]: 75%
- Population Hoechst High Intensity Objects (%) [4]: 14%
- Population Mitochondria Different-Phenotype (%) [4]: 68%
- Population Mitotic Cells (%) [4]: 42%
- Population Normal (%) [4]: 85%
- Population Pyknosed Nuclei (%) [4]: 17%
- Total Cell Count [4]: 370
- Population Apoptotic (%) [5]: 30%
- Population Fragmented Nuclei (%) [5]: 7%
- Population Healthy Nuclei (%) [5]: 76%
- Population Hoechst High Intensity Objects (%) [5]: 3%
- Population Membrane Permeable-Phenotype (%) [5]: 0%
- Population Mitochondria Different-Phenotype (%) [5]: 44%
- Population Mitotic Cells (%) [5]: 69%
- Population Normal (%) [5]: 96%
- Population Pyknosed Nuclei (%) [5]: 15%
- Population Tubulin-Different-Phenotype (%) [5]: 24%
- Total Cell Count [5]: 456
- Population Apoptotic (%) [6]: 45%
- Population Fragmented Nuclei (%) [6]: 6%
- Population Healthy Nuclei (%) [6]: 78%
- Population Hoechst High Intensity Objects (%) [6]: 10%
- Population Mitochondria Different-Phenotype (%) [6]: 37%
- Population Mitotic Cells (%) [6]: 54%
- Population Normal (%) [6]: 89%
- Population Pyknosed Nuclei (%) [6]: 14%
- Population Tubulin-Different-Phenotype (%) [6]: 9%
- Total Cell Count [6]: 418
- Population Apoptotic (%) [7]: 25%
- Population Fragmented Nuclei (%) [7]: 10%
- Population Healthy Nuclei (%) [7]: 77%
- Population Hoechst High Intensity Objects (%) [7]: 4%
- Population Membrane Permeable-Phenotype (%) [7]: 0%
- Population Mitochondria Different-Phenotype (%) [7]: 29%
- Population Mitotic Cells (%) [7]: 74%
- Population Normal (%) [7]: 95%
- Population Pyknosed Nuclei (%) [7]: 12%
- Population Tubulin-Different-Phenotype (%) [7]: 29%
- Total Cell Count [7]: 650
- Population Apoptotic (%) [8]: 49%
- Population Healthy Nuclei (%) [8]: 75%
- Population Hoechst High Intensity Objects (%) [8]: 9%
- Population Mitochondria Different-Phenotype (%) [8]: 50%
- Population Mitotic Cells (%) [8]: 50%
- Population Normal (%) [8]: 90%
- Population Pyknosed Nuclei (%) [8]: 14%
- Population Tubulin-Different-Phenotype (%) [8]: 26%
- Total Cell Count [8]: 462
- Population Apoptotic (%) [9]: 23%
- Population Fragmented Nuclei (%) [9]: 11%
- Population Healthy Nuclei (%) [9]: 82%
- Population Hoechst High Intensity Objects (%) [9]: 2%
- Population Membrane Permeable-Phenotype (%) [9]: 1%
- Population Mitochondria Different-Phenotype (%) [9]: 22%
- Population Mitotic Cells (%) [9]: 76%
- Population Normal (%) [9]: 97%
- Population Pyknosed Nuclei (%) [9]: 6%
- Population Tubulin-Different-Phenotype (%) [9]: 15%
- Total Cell Count [9]: 730
- Population Apoptotic (%) [10]: 33%
- Population Fragmented Nuclei (%) [10]: 15%
- Population Healthy Nuclei (%) [10]: 79%
- Population Mitochondria Different-Phenotype (%) [10]: 16%
- Population Mitotic Cells (%) [10]: 66%
- Population Pyknosed Nuclei (%) [10]: 4%
- Population Tubulin-Different-Phenotype (%) [10]: 10%
- Total Cell Count [10]: 697
- Population Apoptotic (%) [11]: 36%
- Population Fragmented Nuclei (%) [11]: 12%
- Population Healthy Nuclei (%) [11]: 80%
- Population Hoechst High Intensity Objects (%) [11]: 3%
- Population Membrane Permeable-Phenotype (%) [11]: 1%
- Population Mitochondria Different-Phenotype (%) [11]: 17%
- Population Mitotic Cells (%) [11]: 63%
- Population Normal (%) [11]: 96%
- Population Pyknosed Nuclei (%) [11]: 7%
- Population Tubulin-Different-Phenotype (%) [11]: 18%
- Total Cell Count [11]: 883
- Population Fragmented Nuclei (%) [12]: 16%
- Population Healthy Nuclei (%) [12]: 75%
- Population Hoechst High Intensity Objects (%) [12]: 4%
- Population Membrane Permeable-Phenotype (%) [12]: 0%
- Population Mitochondria Different-Phenotype (%) [12]: 36%
- Population Normal (%) [12]: 95%
- Population Tubulin-Different-Phenotype (%) [12]: 17%
- Total Cell Count [12]: 649
